Reference: ChEMBL document CHEMBL3120078, “Benzofuran derivatives as a novel class of inhibitors of mTOR signaling” (Eur J Med Chem, 2014)
The source made the active and inactive calls. The calls are words filed in the database; no cut-off is given here.

What was measured:
SQ20B [1] = test: Cytotoxicity against human SQ20B cells after 72 hrs by MTT assay; assay type: functional, cell-based
Summary of the method: (§1)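 Cells grown in RPMI with 10% FCS, 2 mM glutamine and antibiotics at 37 °C, 5% CO2, seeded at 2 × 10³ cells/well. Treated 72 h, then MTT 0.4 mg/ml for 4 h at 37 °C. Formazan dissolved in DMSO, absorbance read at 560 nm. Untreated wells and cell-free wells as controls. IC50 taken from dose–response curves.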

[2] = Cytotoxicity against human 786-O cells; assay type: functional, cell-based; details: 786-0
HOP-92 = test: Cytotoxicity against human HOP92 cells after 72 hrs by MTT assay; assay type: functional, cell-based; details: HOP-92, 72 h
[3] = molecular target: T1, RAC-alpha serine/threonine-protein kinase (Homo sapiens, UniProt P31749); test: Inhibition of Akt/mTOR in human 786-O cells assessed as inhibition of nuclear export of transcription factor FOXO1a; assay type: cell-based
T1 sequence (P31749 whole entry): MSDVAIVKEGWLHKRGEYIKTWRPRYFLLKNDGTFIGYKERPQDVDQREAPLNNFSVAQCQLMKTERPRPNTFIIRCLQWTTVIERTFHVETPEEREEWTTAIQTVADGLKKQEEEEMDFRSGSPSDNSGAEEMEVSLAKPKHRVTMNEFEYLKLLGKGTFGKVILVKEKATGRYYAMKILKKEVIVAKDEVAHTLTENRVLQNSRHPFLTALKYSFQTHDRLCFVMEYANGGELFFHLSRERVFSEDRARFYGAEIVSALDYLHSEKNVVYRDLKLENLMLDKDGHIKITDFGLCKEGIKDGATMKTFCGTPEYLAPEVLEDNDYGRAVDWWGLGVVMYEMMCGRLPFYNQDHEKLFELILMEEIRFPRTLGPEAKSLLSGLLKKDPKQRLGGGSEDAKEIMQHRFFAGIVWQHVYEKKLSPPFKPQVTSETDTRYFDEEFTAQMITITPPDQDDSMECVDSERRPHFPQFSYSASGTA

HCC 2998 = test: Cytotoxicity against human HCC2998 cells after 72 hrs by MTT assay; assay type: functional, cell-based; details: HCC 2998, 72 h
CAKI-1 = test: Cytotoxicity against human Caki1 cells after 72 hrs by MTT assay; assay type: functional, cell-based; details: CAKI-1, 72 h
[4] = Cytotoxicity against human SKHEP1 cells after 72 hrs by MTT assay; assay type: functional, cell-based; details: SK-HEP1, 72 h
HOP-62 = test: Cytotoxicity against human HOP62 cells after 72 hrs by MTT assay; assay type: functional, cell-based; details: HOP-62, 72 h; summary of the method: as §1
DU-145 = test: Cytotoxicity against human DU145 cells after 72 hrs by MTT assay; assay type: functional, cell-based; details: DU-145, 72 h
OVCAR-3 = test: Cytotoxicity against human OVCAR3 cells after 72 hrs by MTT assay; assay type: functional, cell-based; details: OVCAR-3, 72 h
HT-29 = test: Cytotoxicity against human HT-29 cells after 72 hrs by MTT assay; assay type: functional, cell-based; details: HT-29, 72 h; summary of the method: as §1
COLO 205 = test: Cytotoxicity against human COLO205 cells after 72 hrs by MTT assay; assay type: functional, cell-based; details: COLO 205, 72 h; summary of the method: as §1
[5] = Cytotoxicity against human ColoR cells after 72 hrs by MTT assay; assay type: functional, cell-based; summary of the method: as §1
HCT-116 = test: Cytotoxicity against human HCT116 cells after 72 hrs by MTT assay; assay type: functional, cell-based; details: HCT-116, 72 h; summary of the method: as §1
mTORC1 (Homo sapiens) [6] = molecular target: T2, mTORC1 (Homo sapiens) (UniProt P42345+Q8N122+Q9BVC4); test: Inhibition of mTORC1 in human SQ20B cells assessed as inhibition of S6 ribosomal protein phosphorylation after 10 to 12 hrs by pull down assay; assay type: cell-based
T2 sequence (Q8N122 whole entry, looked up, other chains not shown): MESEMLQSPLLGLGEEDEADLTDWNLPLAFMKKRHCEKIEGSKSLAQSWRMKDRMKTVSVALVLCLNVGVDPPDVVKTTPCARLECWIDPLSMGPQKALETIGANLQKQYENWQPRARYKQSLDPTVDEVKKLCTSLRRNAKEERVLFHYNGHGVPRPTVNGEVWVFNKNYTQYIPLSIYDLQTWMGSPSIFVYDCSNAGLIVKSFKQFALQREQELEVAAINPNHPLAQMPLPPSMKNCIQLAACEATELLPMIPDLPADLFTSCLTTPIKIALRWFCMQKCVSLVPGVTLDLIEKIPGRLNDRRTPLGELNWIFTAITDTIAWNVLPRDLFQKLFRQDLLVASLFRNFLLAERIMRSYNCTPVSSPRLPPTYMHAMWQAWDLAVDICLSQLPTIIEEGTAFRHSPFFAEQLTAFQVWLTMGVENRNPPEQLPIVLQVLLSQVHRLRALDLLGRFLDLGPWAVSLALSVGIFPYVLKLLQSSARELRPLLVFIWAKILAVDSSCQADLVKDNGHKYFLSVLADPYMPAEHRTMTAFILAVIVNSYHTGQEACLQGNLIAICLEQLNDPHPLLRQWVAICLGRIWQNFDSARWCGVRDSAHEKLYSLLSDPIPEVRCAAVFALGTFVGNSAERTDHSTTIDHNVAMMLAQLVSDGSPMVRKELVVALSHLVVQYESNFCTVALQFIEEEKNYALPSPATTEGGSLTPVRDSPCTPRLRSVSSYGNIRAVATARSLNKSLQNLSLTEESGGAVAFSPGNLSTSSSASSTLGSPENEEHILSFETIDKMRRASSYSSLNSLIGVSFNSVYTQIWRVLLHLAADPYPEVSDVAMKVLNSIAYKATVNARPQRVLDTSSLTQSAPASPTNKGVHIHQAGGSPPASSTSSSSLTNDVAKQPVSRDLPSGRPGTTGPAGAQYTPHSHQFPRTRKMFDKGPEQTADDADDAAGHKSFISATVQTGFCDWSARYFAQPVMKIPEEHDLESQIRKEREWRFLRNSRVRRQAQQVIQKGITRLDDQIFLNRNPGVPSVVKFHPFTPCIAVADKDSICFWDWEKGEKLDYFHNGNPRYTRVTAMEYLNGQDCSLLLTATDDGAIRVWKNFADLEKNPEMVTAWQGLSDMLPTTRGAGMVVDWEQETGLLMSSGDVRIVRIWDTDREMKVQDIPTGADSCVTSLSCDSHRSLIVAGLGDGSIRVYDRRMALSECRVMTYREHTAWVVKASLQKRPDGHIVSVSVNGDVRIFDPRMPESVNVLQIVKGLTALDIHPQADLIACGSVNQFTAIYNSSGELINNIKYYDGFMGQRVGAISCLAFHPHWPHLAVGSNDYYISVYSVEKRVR
T2 sequence (Q9BVC4 whole entry, looked up, other chains not shown): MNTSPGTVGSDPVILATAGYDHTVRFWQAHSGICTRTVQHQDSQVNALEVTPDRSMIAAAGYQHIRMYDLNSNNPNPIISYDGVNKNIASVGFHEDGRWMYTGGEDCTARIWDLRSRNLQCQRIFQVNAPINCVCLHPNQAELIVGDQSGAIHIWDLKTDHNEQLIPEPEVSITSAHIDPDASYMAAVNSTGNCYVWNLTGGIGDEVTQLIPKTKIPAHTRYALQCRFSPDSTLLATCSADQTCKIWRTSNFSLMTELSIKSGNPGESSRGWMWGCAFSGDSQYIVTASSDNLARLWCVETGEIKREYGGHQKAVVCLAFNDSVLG

[7] = molecular target: T1, RAC-alpha serine/threonine-protein kinase; test: Binding affinity to Akt in human SQ20B cells after 10 to 12 hrs by pull down assay; assay type: cell-based
[8] = molecular target: T3, 3-phosphoinositide-dependent protein kinase 1 (Homo sapiens) (UniProt O15530); test: Binding affinity to PDK1 in human SQ20B cells after 10 to 12 hrs by pull down assay; assay type: cell-based
T3 sequence (whole entry): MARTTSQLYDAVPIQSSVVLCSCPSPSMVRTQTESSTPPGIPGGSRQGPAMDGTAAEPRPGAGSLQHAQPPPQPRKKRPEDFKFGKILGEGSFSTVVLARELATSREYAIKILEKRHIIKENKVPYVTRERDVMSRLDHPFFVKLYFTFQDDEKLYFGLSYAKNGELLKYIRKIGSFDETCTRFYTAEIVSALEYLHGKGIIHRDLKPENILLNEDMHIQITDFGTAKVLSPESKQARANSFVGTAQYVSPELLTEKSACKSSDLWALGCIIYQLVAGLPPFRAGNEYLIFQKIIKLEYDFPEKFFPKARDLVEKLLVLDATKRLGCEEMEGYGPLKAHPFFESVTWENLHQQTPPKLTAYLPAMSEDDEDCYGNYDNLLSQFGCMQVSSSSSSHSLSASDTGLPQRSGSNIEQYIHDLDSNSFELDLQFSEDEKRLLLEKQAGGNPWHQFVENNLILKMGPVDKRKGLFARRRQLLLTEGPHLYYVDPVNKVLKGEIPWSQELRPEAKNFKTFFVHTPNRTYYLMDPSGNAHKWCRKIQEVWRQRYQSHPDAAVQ

mTORC1 (Homo sapiens) [9] = molecular target: T2, mTORC1 (Homo sapiens); test: Inhibition of mTORC1 in human SQ20B cells assessed as AKT phosphorylation after 10 to 12 hrs by pull down assay; assay type: cell-based
[10] = molecular target: Rapamycin-insensitive companion of mTOR (Homo sapiens) (UniProt Q6R327); test: Binding affinity to rictor in human SQ20B cells after 10 to 12 hrs by pull down assay; assay type: cell-based
Sequence of Rapamycin-insensitive companion of mTOR (Homo sapiens) (Q6R327 whole entry): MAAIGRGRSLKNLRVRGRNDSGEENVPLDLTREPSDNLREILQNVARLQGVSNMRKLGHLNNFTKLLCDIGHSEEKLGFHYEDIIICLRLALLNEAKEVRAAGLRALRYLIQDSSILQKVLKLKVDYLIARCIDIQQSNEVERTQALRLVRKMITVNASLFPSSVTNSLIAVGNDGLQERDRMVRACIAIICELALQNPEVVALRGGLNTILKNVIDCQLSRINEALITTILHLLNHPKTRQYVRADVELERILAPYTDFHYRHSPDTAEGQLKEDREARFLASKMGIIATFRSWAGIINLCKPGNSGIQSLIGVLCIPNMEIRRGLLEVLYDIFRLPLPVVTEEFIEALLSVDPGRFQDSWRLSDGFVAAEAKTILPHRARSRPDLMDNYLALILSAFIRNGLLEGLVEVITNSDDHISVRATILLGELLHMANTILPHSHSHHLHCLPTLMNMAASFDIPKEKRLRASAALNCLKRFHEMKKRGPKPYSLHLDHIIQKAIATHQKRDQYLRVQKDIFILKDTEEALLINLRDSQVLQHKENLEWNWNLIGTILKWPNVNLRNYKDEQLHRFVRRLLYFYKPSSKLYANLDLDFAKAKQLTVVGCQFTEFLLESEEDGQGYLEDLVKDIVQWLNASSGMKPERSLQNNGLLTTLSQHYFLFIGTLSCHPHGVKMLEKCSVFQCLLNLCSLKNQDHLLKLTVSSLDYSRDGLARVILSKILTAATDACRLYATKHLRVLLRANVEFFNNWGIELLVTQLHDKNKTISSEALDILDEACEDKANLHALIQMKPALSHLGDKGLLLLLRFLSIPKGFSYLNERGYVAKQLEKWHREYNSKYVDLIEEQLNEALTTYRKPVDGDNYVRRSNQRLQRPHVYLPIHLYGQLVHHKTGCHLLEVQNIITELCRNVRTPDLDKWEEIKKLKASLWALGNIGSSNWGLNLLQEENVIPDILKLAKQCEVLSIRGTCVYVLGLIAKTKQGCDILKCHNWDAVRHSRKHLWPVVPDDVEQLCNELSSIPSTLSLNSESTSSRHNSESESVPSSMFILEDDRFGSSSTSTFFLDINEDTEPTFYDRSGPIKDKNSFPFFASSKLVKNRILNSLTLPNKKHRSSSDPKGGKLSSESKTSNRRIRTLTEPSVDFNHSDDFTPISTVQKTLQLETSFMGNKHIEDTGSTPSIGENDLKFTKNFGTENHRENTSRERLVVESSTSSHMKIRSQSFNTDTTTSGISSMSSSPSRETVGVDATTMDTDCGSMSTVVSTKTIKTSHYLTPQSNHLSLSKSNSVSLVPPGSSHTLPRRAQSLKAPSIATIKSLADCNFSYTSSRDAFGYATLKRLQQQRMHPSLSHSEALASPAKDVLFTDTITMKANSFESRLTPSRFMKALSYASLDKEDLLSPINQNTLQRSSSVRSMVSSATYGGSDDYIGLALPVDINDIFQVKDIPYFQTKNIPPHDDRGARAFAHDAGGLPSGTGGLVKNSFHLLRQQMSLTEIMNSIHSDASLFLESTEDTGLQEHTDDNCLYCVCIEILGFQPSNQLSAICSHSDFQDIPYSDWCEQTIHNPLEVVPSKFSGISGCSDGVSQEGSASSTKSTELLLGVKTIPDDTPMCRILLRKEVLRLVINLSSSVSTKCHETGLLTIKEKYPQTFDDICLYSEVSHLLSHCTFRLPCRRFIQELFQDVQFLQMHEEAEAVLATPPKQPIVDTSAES

SQ20B [11] = test: Binding affinity to PI3K in human SQ20B cells after 10 to 12 hrs by pull down assay; assay type: cell-based
[12] = molecular target: Regulatory-associated protein of mTOR (Homo sapiens) (UniProt Q8N122); test: Binding affinity to raptor in human SQ20B cells after 10 to 12 hrs by pull down assay; assay type: cell-based
Sequence of Regulatory-associated protein of mTOR (Homo sapiens) (Q8N122 whole entry): as the sequence (Q8N122 whole entry, looked up, other chains not shown) above

[13] = molecular target: Serine/threonine-protein kinase mTOR (Homo sapiens) (UniProt P42345); test: Binding affinity to mTOR in human SQ20B cells after 10 to 12 hrs by pull down assay; assay type: cell-based

Oc1ccc2oc(Cc3ccccc3)cc2c1CN1CCCC(O)C1 (stereo not given)
IC50 (SQ20B [1]): 11 µM

CN(C)Cc1c(O)ccc2oc(Cc3ccccc3)cc12
IC50 [2]: 10 µM
IC50 (HOP-92): 40 µM
IC50 [3]: 20 µM
IC50 (HCC 2998): 40 µM
IC50 (SQ20B [1]): 33 µM

CN(Cc1ccccc1)Cc1c(O)ccc2oc(Cc3ccccc3)cc12
IC50 (SQ20B [1]): 12 µM

CO[C@H]1C[C@@H]2CC[C@@H](C)[C@@](O)(O2)C(=O)C(=O)N2CCCC[C@H]2C(=O)O[C@H]([C@H](C)C[C@@H]2CC[C@@H](OCCO)[C@H](OC)C2)CC(=O)[C@H](C)/C=C(\C)[C@@H](O)[C@@H](OC)C(=O)[C@H](C)C[C@H](C)/C=C/C=C/C=C/1C [EVEROLIMUS]
IC50 (CAKI-1): 14 µM
IC50 [4]: 12 µM
IC50 (HOP-62): 19 µM
IC50 (DU-145): 8 µM
IC50 (OVCAR-3): 16 µM
IC50 (HT-29): 15 µM
IC50 (COLO 205): 20 µM
IC50 (SQ20B [1]): 5.5 µM
IC50 [5]: 8.7 µM
IC50 (HCT-116): 12 µM

COc1cccc2cc(-c3nc([C@H]4CC[C@H](C(=O)O)CC4)n4ncnc(N)c34)[nH]c12 [OSI-027]
IC50 (CAKI-1): 1.9 µM
IC50 [4]: 3.2 µM
IC50 (HOP-62): 41 µM
IC50 (DU-145): 4.1 µM
IC50 (OVCAR-3): 8.1 µM
IC50 (HT-29): 55 µM
IC50 (COLO 205): 5.8 µM
IC50 (SQ20B [1]): 1.3 µM
IC50 [5]: 5.8 µM
IC50 (HCT-116): 5.6 µM

Oc1ccc2oc(Cc3ccccc3)cc2c1CN1CCN(Cc2ccccc2)CC1
IC50 (SQ20B [1]): 36 µM

OCCN(CCO)Cc1c(O)ccc2oc(Cc3ccccc3)cc12
IC50 (SQ20B [1]): > 200 µM

CON(C)Cc1c(O)ccc2oc(Cc3ccccc3)cc12
IC50 (SQ20B [1]): 40 µM

OCCN(Cc1c(O)ccc2oc(Cc3ccccc3)cc12)C1CCCCC1
IC50 (SQ20B [1]): 27 µM

Oc1ccc2oc(Cc3ccccc3)cc2c1CN1CCC(N2CCCC2)CC1
inhibition (mTORC1 (Homo sapiens) [6]): Dose-dependent effect
IC50 (SQ20B [1]): 3 µM

CN1CCN(Cc2c(O)ccc3oc(Cc4ccccc4)cc23)CC1
IC50 (SQ20B [1]): 18 µM

O=CN1CCN(Cc2c(O)ccc3oc(Cc4ccccc4)cc23)CC1
IC50 (SQ20B [1]): 49 µM

Oc1ccc2oc(C(O)c3ccccc3)cc2c1CN1CCC(N2CCCCC2)CC1 (stereo not given)
IC50 (SQ20B [1]): 13 µM

O=C(NCCOCCO)C1CCN(C2CCN(Cc3c(O)ccc4oc(Cc5ccccc5)cc34)CC2)CC1
IC50 (SQ20B [1]): 14 µM

CN(Cc1c(O)ccc2oc(Cc3ccccc3)cc12)C1CCCCC1
IC50 (SQ20B [1]): 12 µM

CN(CCO)Cc1c(O)ccc2oc(Cc3ccccc3)cc12
IC50 (SQ20B [1]): 30 µM

Oc1ccc2oc(Cc3ccccc3)cc2c1CN1CCC(O)CC1
IC50 (SQ20B [1]): 13 µM

O=C(c1ccccc1)c1cc2c(CN3CCC(N4CCCCC4)CC3)c(O)ccc2o1
IC50 (SQ20B [1]): 17 µM

Oc1ccc2oc(Cc3ccccc3)cc2c1CN1CCC(N2CCCCC2)CC1
IC50 (CAKI-1): 6.9 µM
IC50 [4]: 11 µM
IC50 (HOP-62): 11 µM
IC50 (DU-145): 20 µM
IC50 (OVCAR-3): 19 µM
IC50 (HT-29): 5.1 µM
IC50 (COLO 205): 3.1 µM
IC50 (SQ20B [1]): 3 µM
IC50 [5]: 3.7 µM
IC50 (HCT-116): 12 µM

OCCOCCN1CCN(Cc2c(O)ccc3oc(Cc4ccccc4)cc23)CC1
IC50 (SQ20B [1]): 21 µM

Oc1ccc2oc(Cc3ccccc3)cc2c1CN1CCc2ccccc2C1
IC50 (SQ20B [1]): 16 µM

NC(=O)C1CCN(Cc2c(O)ccc3oc(Cc4ccccc4)cc23)CC1
IC50 (SQ20B [1]): 85 µM

Oc1ccc2oc(Cc3ccccc3)cc2c1CN1CCOCC1
IC50 (SQ20B [1]): 6.5 µM

Oc1ccc2oc(Cc3ccccc3)cc2c1CN1CCC(c2ccccc2)CC1
IC50 (SQ20B [1]): > 200 µM

Oc1ccc2oc(-c3ccccc3)cc2c1CN1CCC(N2CCCCC2)CC1
IC50 (CAKI-1): 26 µM
IC50 [4]: 42 µM
IC50 (HOP-62): 54 µM
IC50 (DU-145): 13 µM
IC50 (OVCAR-3): 22 µM
IC50 (HT-29): 45 µM
IC50 (COLO 205): 6.3 µM
IC50 (SQ20B [1]): 2.8 µM
IC50 [5]: 18 µM
IC50 (HCT-116): 57 µM

CCN(CC)Cc1c(O)ccc2oc(Cc3ccccc3)cc12
IC50 (SQ20B [1]): 12 µM

O=C(CCC(=O)ON1C(=O)CCC1=O)NCCNC(=O)COC(=O)NCCOCCOCCOCCOCCOCCOCCNC(=O)C1CCN(C2CCN(Cc3c(O)ccc4oc(-c5ccccc5)cc34)CC2)CC1
Activity [7]: inactive
Activity [8]: inactive
inhibition (mTORC1 (Homo sapiens) [9]): Active
Activity [10]: inactive
Activity (SQ20B [11]): inactive
inhibition (mTORC1 (Homo sapiens) [6]): Dose-dependent effect
Activity [12]: inactive
Activity [13]: Active
